Results on one molecule are retold here after ChEMBL document CHEMBL3526151, “Reversible disulfide formation of the glutamate carboxypeptidase II inhibitor E2072 results in prolonged systemic exposures in vivo” (Drug Metab Dispos, 2012).

Data set [1] in a line: AUC(0 to last) in Sprague-Dawley rat at 10 mg/kg, po administered via gavage measured under fed conditions by LC-MS/MS analysis. It is filed as ADME, organism-based. Also on record: time 0 - last, dose 10 mg/kg, route oral. As to conditions: plasma. The essentials:
(§1)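 Nonfasted male Sprague-Dawley rats given a single 10 mg/kg oral dose in 50 mM HEPES buffered saline, pH 7.4. Plasma collected 0.25–24 h into heparin/NEM tubes and assayed by LC-MS/MS. Noncompartmental parameters derived, including Cl/F and Vd/F. Mean ± S.D., n = 6–9.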

Data set [2] is described as follows: Clearance in Sprague-Dawley rat at 10 mg/kg, iv by LC-MS/MS analysis. The note with it: in vivo. It is filed as ADME, organism-based. Details: dose 10 mg/kg, route intravenous. The essentials:
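Male Sprague-Dawley rats dosed intravenously at 10 mg/kg (n = 6). Blood sampling extended to 7 days into heparin tubes containing NEM. Plasma assayed for parent and homodisulfide by LC-MS/MS, calibration range 1–5000 ng/ml. Noncompartmental analysis, t1/2 = 0.693/λz. Mean ± S.D.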

A short description of data set [3]: Cmax in cynomolgus monkey at 5 mg/kg, iv administered as bolus injection by LC-MS/MS analysis. It is filed as ADME, organism-based, Macaca fascicularis. Details: dose 5 mg/kg, route intravenous. As to conditions: in vivo. The essentials: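 Cynomolgus monkeys (n = 3) received a nominal 5 mg/kg dose in 50 mM HEPES, TCEP-treated to prevent disulfide formation. Dosing was either an IV bolus via cephalic or saphenous vein or oral. Arterial cannula blood was collected into NEM-containing heparinized tubes for up to 9 days and analyzed by LC-MS/MS. Noncompartmental analysis gave t1/2 = 0.693/λz and F% = dose-normalized mean AUCinf p.o./i.v. ×100.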

The test system of data set [4] is Cynomolgus monkey. Put plainly: Clearance in cynomolgus monkey at 5 mg/kg, iv administered as bolus injection by LC-MS/MS analysis. Also on record: dose 5 mg/kg, route intravenous. As to conditions: in vivo. In kind it is ADME, organism-based, Macaca fascicularis. The essentials:
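Cynomolgus monkeys (n = 3) given a 5 mg/kg intravenous bolus via cephalic or saphenous vein. Dosing solution in 50 mM HEPES, TCEP-treated. Arterial cannula blood collected up to 9 days into heparin/NEM tubes. Plasma assayed by LC-MS/MS. Noncompartmental analysis.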

Data set [5] in a line: Volume of distribution in cynomolgus monkey at 5 mg/kg, iv administered as bolus injection by LC-MS/MS analysis. It is filed as ADME, organism-based, Macaca fascicularis. Details: dose 5 mg/kg, route intravenous. The note with it: in vivo. The method, boiled down:
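Monkey i.v. bolus at 5 mg/kg nominal (n=3), TCEP-treated HEPES solution, via cephalic or saphenous vein. Arterial blood into NEM tubes over 9 days. Plasma measured by LC-MS/MS; Vd = dose/(AUCinf·λz).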

Data set [6] is described as follows: Tmax in cynomolgus monkey at 5 mg/kg, po by LC-MS/MS analysis. Also on record: dose 5 mg/kg, route oral. The note with it: in vivo. In kind it is ADME, organism-based, Macaca fascicularis. The essentials: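 Cynomolgus monkeys (n=3) dosed at 5 mg/kg nominal, TCEP-treated 50 mM HEPES solution, either as i.v. bolus (cephalic or saphenous vein) or orally. Arterial cannula blood into heparin/NEM tubes for up to 9 days. Plasma parent and homodisulfide measured by LC-MS/MS; Tmax observed.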

A short description of data set [7]: Phase 1 metabolic stability in dog liver microsomes assessed as compound remaining at 10 uM measured for 1 hr by LC-MS/MS analysis. In kind it is ADME, Canis lupus familiaris. As to conditions: read-out: Stability. The essentials: (§2)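 Liver microsomes (0.5 mg/ml) were incubated with 10 µM compound (final) in 100 mM potassium phosphate, pH 7.4. An NADPH-regenerating system was present: 1.3 mM NADPH, 3.3 mM glucose 6-phosphate, 3.3 mM MgCl2, 0.4 U/ml G6PDH and 50 µM sodium citrate. Runs were in duplicate, with samples taken up to 1 h and quenched with acetonitrile containing internal standard. Loss of compound was followed by LC-MS/MS.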
For orientation: Liver microsomes are a subcellular fraction often used to study metabolism.

A short description of data set [8]: Phase 1 metabolic stability in rat liver microsomes assessed as compound remaining at 10 uM measured for 1 hr by LC-MS/MS analysis in absence of cofactors. It is filed as ADME. As to conditions: read-out: Stability. The essentials: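 Cofactor-free controls were run for each microsomal incubation: 0.5 mg/ml liver microsomes with 10 µM compound, omitting cofactors, so that cofactor-independent degradation could be measured. Samples were taken up to 1 h, quenched with acetonitrile containing internal standard, and the percent remaining was determined by LC-MS/MS.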

Data set [9] in a line: Cmax in Sprague-Dawley rat liver at 10 mg/kg/day, po administered for 5 days measured per gm of tissue by LC-MS/MS analysis. In kind it is ADME, organism-based. Also on record: dose 10 mg/kg/day, route oral. The essentials: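 Male Sprague-Dawley rats were dosed orally with 10 mg/kg/day, either once or daily for 5 days; n = 4 per group. Blood was taken by cardiac puncture and liver, kidney, brain and sciatic nerve were collected at 0–8 h post-dose. Tissues were homogenized in PBS containing NEM at equal volume per gram. NEM-derivatized analyte was extracted with methanol and quantified by LC-MS/MS (1–5000 ng/ml). Cmax is the observed value.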

In data set [10] the test system is Rattus norvegicus. Put plainly: Analgesic activity in Sprague-Dawley rat chronic constriction injury model assessed as change in paw withdrawal latency at 10 mg/kg/day, po (reference value: -3.11 +/-0.34 s). In kind it is functional.
Data set [11] concerns Rattus norvegicus. Briefly: Analgesic activity in Sprague-Dawley rat chronic constriction injury model assessed as change in paw withdrawal latency at 10 mg/kg/day, po measured 4 days after drug treatment cessation (reference value: -2.85 +/-0.32 s). It is filed as functional.
A short description of data set [12]: Phase 1 metabolic stability in rat liver microsomes assessed as compound remaining at 10 uM measured for 1 hr by LC-MS/MS analysis. It is filed as ADME. The note with it: read-out: Stability. The method, boiled down: as §2
Data set [13] is described as follows: Tmax in Sprague-Dawley rat at 0.1 mg/kg, po administered via gavage measured under fasted conditions by LC-MS/MS analysis. In kind it is ADME, organism-based. Also on record: dose 0.1 mg/kg, route oral. As to conditions: in vivo. The method, boiled down:
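Jugular-cannulated male Sprague-Dawley rats, 280–330 g, fasted overnight to 4 h post-dose. Single dose in 50 mM HEPES-buffered saline pH 7.4, by oral gavage or as tail-vein i.v. bolus. Blood into heparin/NEM tubes at 0–24 h. Plasma measured by LC-MS/MS; noncompartmental analysis; Tmax observed; Vd = dose/(AUCinf·λz).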

Data set [14] is described as follows: AUC(0 to infinity) in Sprague-Dawley rat at 30 mg/kg, po administered via gavage measured under fasted conditions by LC-MS/MS analysis. In kind it is ADME, organism-based. Details: time infinity, dose 30 mg/kg, route oral. The note with it: plasma. The method, boiled down:
(§3)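 Fasted male Sprague-Dawley rats (280–330 g) received 0.1, 1, 10 or 30 mg/kg by oral gavage in 50 mM HEPES buffered saline, pH 7.4. Blood drawn at 0.25–24 h into heparin/NEM tubes; plasma analyzed by LC-MS/MS. Cmax taken as observed. AUC by linear trapezoidal rule with extrapolation by λz. Cl/F and Vd/F reported. Mean ± S.D., n = 4–9.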

Data set [15] in a line: AUC(0 to last) in Sprague-Dawley rat at 10 mg/kg, po administered via gavage measured under fasted conditions by LC-MS/MS analysis. It is filed as ADME, organism-based. The note with it: plasma. Also on record: time 0 - last, dose 10 mg/kg, route oral. The essentials:
as §3

Data set [16] is described as follows: Phase 1 metabolic stability in mouse liver microsomes assessed as compound remaining at 10 uM measured for 1 hr by LC-MS/MS analysis. It is filed as ADME. The note with it: read-out: Stability. The essentials:
as §2

Data set [17] in a line: Half life in Sprague-Dawley rat at 1 mg/kg, iv administered as bolus injection measured under fasted conditions by LC-MS/MS analysis. It is filed as ADME, organism-based. Also on record: dose 1 mg/kg, route intravenous. As to conditions: in vivo.
Data set [18] in a line: Half life in Sprague-Dawley rat at 30 mg/kg, po administered via gavage measured under fasted conditions by LC-MS/MS analysis. In kind it is ADME, organism-based. Also on record: dose 30 mg/kg, route oral. The note with it: in vivo.
Data set [19] can be described thus: Oral bioavailability in Sprague-Dawley rat at 1 mg/kg administered via gavage measured under fasted conditions by LC-MS/MS analysis. It is filed as ADME, organism-based. The note with it: in vivo.
Data set [20] in a line: Cmax in Sprague-Dawley rat at 10 mg/kg, po administered via gavage measured under fed conditions by LC-MS/MS analysis. In kind it is ADME, organism-based. Also on record: dose 10 mg/kg, route oral. As to conditions: in vivo. The method, boiled down:
as §1

The species named for data set [21] is Rattus norvegicus. Briefly: Drug recovery in Sprague-Dawley rat plasma stability experiment. As to conditions: in vitro.

A value given as a limit tells only on which side of the number the result lay.

For orientation: AUC(0-t) means the area under the concentration-time curve up to a stated or last time point. One may read the clearance as a measure of how efficiently the substance is removed, as volume per time. Usually Cmax stands for the highest concentration seen after dosing. What is called Vd is a proportionality between amount in the body and measured concentration, not a real space. In general, Tmax refers to the time from dosing to the highest level. The AUC(0-inf) is the area under the concentration-time curve extrapolated to infinity. As usually defined, the half-life is how long it takes for the measured level to halve. As a reminder, the bioavailability is dose-corrected exposure relative to a reference, in per cent. In the case of `O=C(O)c1cccc(-c2cccc(CCS)c2C(=O)O)c1`, the figures for the AUC(0-t) in data set [1] and in data set [15] were 32200 ng·h/mL and 33400 ng·h/mL, respectively. In addition, the clearance in data set [2] is 2 mL/min/kg. The Cmax in data set [3] stood at 68000 ng/mL; in [9], 457 ng/g; in [20] it was 16200 ng/mL. The CL in [4] stood at 0.367 mL/min/kg. In data set [5], this molecule had a Vd of 0.72 L/kg. Further, the figures for the Tmax in data set [6] and in data set [13] were 0.42 h and 0.83 h, respectively. Besides, the remaining at 1 h, 10 µM in data set [7], in data set [8], in [12] and in data set [16] was greater than 90% each time. Moreover, the Time is -0.55 s in data set [10] and -1.36 s in data set [11]. The AUC(0-inf) in [14] was 76600 ng·h/mL. Moreover, the half-life in [17] is 3.25 h; in data set [18] it was 3.15 h. For the same molecule, the bioavailability in [19] is 23.7%. Moreover, the Drug recovery in data set [21] is given as 60%.
